Assay results published in ChEMBL document CHEMBL1629421, “Isochaihulactone analogues: synthesis and anti-proliferative activity of novel dibenzylbutyrolactones” (2010).

Key:
Type in all cases: functional
MDA-MB-231 [1] = assay: Growth inhibition of human MDA-MB-231 cells at 50 ug/ml after 24 hrs by MTT colorimetric assay; details: MDA-MB-231, 24 h, read-out: GI
Procedure, shortened: (§1)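 Cells kept in RPMI 1640 with 10% FBS, 1% L-glutamine and penicillin-streptomycin at 37 °C, 5% CO2, and harvested with trypsin-EDTA. Seeded at 4 × 10⁴ cells/well, grown 24 h, then exposed to compound for 24 h at 37 °C. Medium replaced with phenol red-free medium, MTT (2 mg/ml) added for 4 h, formazan dissolved in isopropanol, A492 read. Inhibition taken versus untreated control wells; mean ± SD of three independent experiments.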

MCF7 [2] = assay: Growth inhibition of human MCF7 cells at 50 ug/ml after 24 hrs by MTT colorimetric assay; details: MCF7, 24 h, read-out: GI; procedure, shortened: as §1
MCF7 [3] = assay: Growth inhibition of human MCF7 cells at 25 ug/ml after 24 hrs by MTT colorimetric assay; details: MCF7, 24 h, read-out: GI; procedure, shortened: as §1
MDA-MB-231 [4] = assay: Growth inhibition of human MDA-MB-231 cells at 25 ug/ml after 24 hrs by MTT colorimetric assay; details: MDA-MB-231, 24 h, read-out: GI; procedure, shortened: as §1
T47D = assay: Growth inhibition of human T47D cells at 25 ug/ml after 24 hrs by MTT colorimetric assay; details: read-out: GI; procedure, shortened: as §1

Compound: O=C1OC[C@H](Cc2ccc3c(c2)OCO3)[C@H]1[C@H](O)c1ccc([N+](=O)[O-])cc1
- inhibition of growth at 50 µg/mL (MDA-MB-231 [1]): 20.1%
- inhibition of growth at 50 µg/mL (MCF7 [2]): 17.9%
- inhibition of growth at 25 µg/mL (MCF7 [3]): 24.6%
- inhibition of growth at 25 µg/mL (MDA-MB-231 [4]): 17.9%

Compound: O=C1OC[C@H](Cc2ccc3c(c2)OCO3)[C@H]1[C@H](O)c1ccccc1Cl
- inhibition of growth at 50 µg/mL (MDA-MB-231 [1]): 47.3%
- inhibition of growth at 50 µg/mL (MCF7 [2]): 7.5%
- inhibition of growth at 25 µg/mL (MCF7 [3]): 15.8%
- inhibition of growth at 25 µg/mL (T47D): 50.2%
- inhibition of growth at 25 µg/mL (MDA-MB-231 [4]): 34.8%

Compound: O=C1OC[C@H](Cc2ccc3c(c2)OCO3)[C@H]1[C@@H](O)c1ccccc1Cl
- inhibition of growth at 50 µg/mL (MDA-MB-231 [1]): 26.4%
- inhibition of growth at 50 µg/mL (MCF7 [2]): 31.9%
- inhibition of growth at 25 µg/mL (MCF7 [3]): 8.5%
- inhibition of growth at 25 µg/mL (T47D): 52.9%
- inhibition of growth at 25 µg/mL (MDA-MB-231 [4]): 19%

Compound: O=C1OC[C@H](Cc2ccc3c(c2)OCO3)[C@H]1Cc1ccccc1
- inhibition of growth at 50 µg/mL (MDA-MB-231 [1]): 36.2%
- inhibition of growth at 50 µg/mL (MCF7 [2]): 46%
- inhibition of growth at 25 µg/mL (MCF7 [3]): 17%
- inhibition of growth at 25 µg/mL (T47D): 61.9%
- inhibition of growth at 25 µg/mL (MDA-MB-231 [4]): 26.2%

Compound: COc1ccc(C(O)[C@H]2C(=O)OC[C@@H]2Cc2ccc3c(c2)OCO3)cc1 (mixture of isomers)
- inhibition of growth at 50 µg/mL (MDA-MB-231 [1]): 48.8%
- inhibition of growth at 50 µg/mL (MCF7 [2]): 22.4%
- inhibition of growth at 25 µg/mL (MCF7 [3]): 42.7%
- inhibition of growth at 25 µg/mL (MDA-MB-231 [4]): 10.1%

Compound: COc1cccc(C(O)[C@H]2C(=O)OC[C@@H]2Cc2ccc3c(c2)OCO3)c1 (mixture of isomers)
- inhibition of growth at 50 µg/mL (MDA-MB-231 [1]): 41.9%
- inhibition of growth at 50 µg/mL (MCF7 [2]): 12.2%
- inhibition of growth at 25 µg/mL (MCF7 [3]): -3.8%
- inhibition of growth at 25 µg/mL (MDA-MB-231 [4]): 14.5%

Compound: COc1cc(C(O)[C@H]2C(=O)OC[C@@H]2Cc2ccc3c(c2)OCO3)cc(OC)c1OC (mixture of isomers)
- inhibition of growth at 50 µg/mL (MDA-MB-231 [1]): 10.2%
- inhibition of growth at 50 µg/mL (MCF7 [2]): 37.7%
- inhibition of growth at 25 µg/mL (MCF7 [3]): 5.2%
- inhibition of growth at 25 µg/mL (T47D): 50.1%
- inhibition of growth at 25 µg/mL (MDA-MB-231 [4]): -1.9%

Compound: O=C1OC[C@H](Cc2ccc3c(c2)OCO3)[C@H]1C(O)c1ccc([N+](=O)[O-])cc1 (mixture of isomers)
- inhibition of growth at 50 µg/mL (MDA-MB-231 [1]): 29%
- inhibition of growth at 50 µg/mL (MCF7 [2]): 38.8%
- inhibition of growth at 25 µg/mL (MCF7 [3]): 7.2%
- inhibition of growth at 25 µg/mL (MDA-MB-231 [4]): 22.5%

Compound: O=C1OC[C@H](Cc2ccc3c(c2)OCO3)[C@H]1C(O)c1ccccc1[N+](=O)[O-] (mixture of isomers)
- inhibition of growth at 50 µg/mL (MDA-MB-231 [1]): 35.1%
- inhibition of growth at 50 µg/mL (MCF7 [2]): -0.2%
- inhibition of growth at 25 µg/mL (MCF7 [3]): 21.9%
- inhibition of growth at 25 µg/mL (T47D): 38.1%
- inhibition of growth at 25 µg/mL (MDA-MB-231 [4]): 7.9%

Compound: COc1cccc2c1C(=O)c1c(O)c3c(c(O)c1C2=O)C[C@@](O)(C(=O)CO)C[C@@H]3O[C@H]1C[C@H](N)[C@H](O)[C@H](C)O1 [DOXORUBICIN]
- inhibition of growth at 50 µg/mL (MDA-MB-231 [1]): 48.8%
- inhibition of growth at 50 µg/mL (MCF7 [2]): 31.8%
- inhibition of growth at 25 µg/mL (MCF7 [3]): 54.6%
- inhibition of growth at 25 µg/mL (T47D): 60%
- inhibition of growth at 25 µg/mL (MDA-MB-231 [4]): 57.9%

Compound: CC/C(=C(\c1ccccc1)c1ccc(OCCN(C)C)cc1)c1ccccc1 [TAMOXIFEN]
- inhibition of growth at 50 µg/mL (MDA-MB-231 [1]): 67.7%
- inhibition of growth at 50 µg/mL (MCF7 [2]): 25%
- inhibition of growth at 25 µg/mL (MCF7 [3]): 65.7%
- inhibition of growth at 25 µg/mL (T47D): 67.8%
- inhibition of growth at 25 µg/mL (MDA-MB-231 [4]): 58.6%
